# Assay results taken from publication PMC7114882 (ACS Omega, 2020).
# What was measured:
# Format in all cases: cell-based
# Jurkat cells [1] = assay: MTT assay of Jurkat cells with 4 in the presence of inhibitors; conditions: 4 (25 μM), 1 h; BAPTA/AM 20 μM
# How it was run: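 Jurkat cells (1.0 × 10^5 cells/mL) in 10% FBS RPMI 1640 were preincubated with inhibitor for 30 min at 37 °C under 5% CO2, then given test compound (25 μM) for 1 h. After a further 4 h at 37 °C, 0.5% MTT in PBS was added. Formazan was dissolved overnight in 10% SDS/0.01 N HCl and absorbance read at 570 nm.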
# [2] = tested on: mitochondrial membrane potential (ΔΨm) of Jurkat cells; assay: Measurement of mitochondrial membrane potential; conditions: 4 25 μM; CCCP 40 μM; DilC1(5) 500 nM
# How it was run: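 Jurkat cells (2.0 × 10^5) in 10% FBS RPMI 1640 were preincubated with or without CCCP (40 μM) for 30 min at 37 °C under 5% CO2, then exposed to test compound (25 μM) for 1 h. ΔΨm was probed with DilC1(5) (500 nM). Confocal imaging recorded bright field, DilC1(5) emission and compound emission.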
# [3] = tested on: intracellular Ca^2+ in Jurkat cells; assay: Flow cytometry analysis of Jurkat cells stained with Rhod-2 or Rhod-4; conditions: celastrol, Figure S7
# Jurkat cells [4] = assay: Methylene blue staining and TEM of Jurkat cells; conditions: 4 25 μM 1 h; celastrol 1 μM 24 h
# How it was run: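 Jurkat cells (3.0 × 10^6) received test compound (25 μM, 1 h, 37 °C) or celastrol (1 μM, 24 h). Cells were pelleted, washed in ice-cold PBS/0.1% NaN3/0.5% FBS and prefixed in 2.5% glutaraldehyde (4 °C, 40 min). Postfixing used 1% OsO4 (4 °C, 30 min), then agarose embedding and ethanol dehydration. Cells were resin-embedded (60 °C, 3 days) and cut into 150 nm sections for methylene blue light microscopy and TEM.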
# [5] = tested on: Jurkat cells (T-lymphocyte leukemia); assay: MTT assay of Jurkat cells
# How it was run: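 Jurkat cells (2.0 × 10^5 cells/mL) were exposed to test compound ([…]) in 10% FBS/RPMI 1640 for 24 h at 37 °C under 5% CO2. After adding 0.5% MTT in PBS and incubating 4 h at 37 °C, formazan was dissolved overnight in 10% SDS/0.01 N HCl. Absorbance was read at 570 nm.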
structure (smiles),measurement,setting,value
"CC(=O)OCOC(=O)CN(CC(=O)OCOC(C)=O)c1ccccc1OCCOc1ccccc1N(CC(=O)OCOC(C)=O)CC(=O)OCOC(C)=O [BAPTA/AM, tetrakis(acetoxymethyl)-1,2-bis(2-aminophenoxy)ethane-N,N,N′,N′-tetraacetate]","Inhibition of cell death induced by 4 (MTT, microscopy)",Jurkat cells [1],negligibly inhibits
"N#CC(C#N)=NNc1cccc(Cl)c1 [CCCP, Carbonyl cyanide 3-chlorophenylhydrazone]","Mitochondrial membrane potential (ΔΨm), emission of DilC1(5)",[2],decrease in ΔΨm was also observed
CC1=C(O)C(=O)C=C2C1=CC=C1[C@@]2(C)CC[C@@]2(C)[C@@H]3C[C@](C)(C(=O)O)CC[C@]3(C)CC[C@]12C [celastrol],Change in mitochondrial Ca2+ concentration (Rhod-2),[3],small change
same,"Cytoplasmic vacuolization, TEM",Jurkat cells [4],vacuolization
same,"Cytoplasmic vacuolization, methylene blue staining",Jurkat cells [4],same intracellular morphological changes
O=C(Nc1ccc2[nH]nc(-c3ccncc3)c2c1)[C@@H]1CCN(CC(=O)N2CCN(c3ccc(-c4ncccn4)cc3)CC2)C1 [SCH772984],"Inhibition of cell death induced by 4 (MTT, microscopy)",Jurkat cells [1],negligible inhibition
N#CC(=C(/N)Sc1ccccc1N)/C(C#N)=C(/N)Sc1ccccc1N [U0126],"Inhibition of cell death induced by 4 (MTT, microscopy)",Jurkat cells [1],negligible inhibition
"CN1CCN(CCCN2c3ccccc3Sc3ccc(C(F)(F)F)cc32)CC1 [TFP, trifluoperazine]",EC50,"[5]; Homo sapiens, Jurkat, read-out: EC50, cell death of Jurkat cells",~50 µM
same,Cooperative effects with 4 on cell death of Jurkat cells,"[5]; TFP with 4 (25 μM), data not shown",negligible
Oc1c2ccccc2c2c3c(cccc13)N=N2 [SP600125],"Inhibition of cell death induced by 4 (MTT, microscopy)",Jurkat cells [1],negligible inhibition
